In ChEMBL document CHEMBL3822361, “Novel 1,6-naphthyridin-2(1H)-ones as potential anticancer agents targeting Hsp90” (Eur J Med Chem, 2016):
Values belong to the compound of their own block, whether it stands above or below them. Activity calls are given as the source filed them. The calls are words filed in the database; no cut-off is given here.

Experiments:
MCF7 [1] = experiment: Effect on actin level in human MCF7 cells at 1.5 times IC50 measured after 48 hrs by western blot analysis; assay type: cell-based; details: mcf7, 48 h
How it was run: (§1)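 Cells seeded in 6-well plates, 24 h at 37 °C, 5% CO2, then exposed 48 h to compound or 17-AAG in DMSO (1% final) or to vehicle. Lysed 2 h on ice in buffer with protease and phosphatase inhibitors, sonicated, protein measured by BCA. Equal protein run on SDS-PAGE, moved to PVDF, primary antibodies overnight at 4 °C, HRP secondary 1 h, ECL chemiluminescence.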

[2] = molecular target: T1, Heat shock protein HSP90 (Homo sapiens) (UniProt P07900+P08238); experiment: Inhibition of HSP90 in human MDA-MB-468 cells assessed as Raf-1 protein degradation at 1.5 times IC50 measured after 48 hrs by western blot analysis; assay type: cell-based; how it was run: as §1
MCF7 [3] = experiment: Effect on HSP90 level in human MCF7 cells at 1.5 times IC50 measured after 48 hrs by western blot analysis; assay type: cell-based; details: mcf7, 48 h; how it was run: as §1
MCF7 [4] = experiment: Antiproliferative activity against human MCF7 cells measured after 48 hrs by MTT assay; assay type: functional, cell-based; details: MCF7, 48 h
How it was run: (§2)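 Cells grown in DMEM with 2 mM L-glutamine, penicillin/streptomycin and 5% FBS at 37 °C, 5% CO2; seeded 6000/well in 96-well plates, attached 24 h. Compounds added over a concentration range in DMSO (1% final), 48 h. MTT (2.5 mg/mL in PBS) added for 3.5 h, formazan dissolved in DMSO, OD 570 nm. Growth relative to 1% DMSO; IC50 from separate triplicate experiments.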

[5] = molecular target: T1, Heat shock protein HSP90 (Homo sapiens); experiment: Inhibition of HSP90 in human MCF7 cells assessed as ER-alpha protein degradation at 1.5 times IC50 measured after 48 hrs by western blot analysis; assay type: cell-based; how it was run: as §1
MDA-MB-468 [6] = experiment: Effect on HSP90 level in human MDA-MB-468 cells at 1.5 times IC50 measured after 48 hrs by western blot analysis; assay type: cell-based; details: mda-mb-468, 48 h; how it was run: as §1
MDA-MB-468 [7] = experiment: Induction of apoptosis in human MDA-MB-468 cells assessed as mortality at 10 uM measured after 48 hrs by Annexin V-FITC/propidium iodide staining-based flow cytometry; assay type: functional; details: MDA-MB-468, 48 h
How it was run: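 MDA-MB-468 cells seeded in wells, held 24 h at 37 °C in 5% CO2, then exposed to compound in DMSO (1% DMSO final) for 48 h. Floating and trypsinised adherent cells pooled, PBS-washed, stained with annexin V-FITC plus propidium iodide in binding buffer 15 min on ice in the dark. Flow cytometry, ≥10 000 events per sample; annexin V-positive cells scored apoptotic.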

[8] = molecular target: T1, Heat shock protein HSP90 (Homo sapiens); experiment: Inhibition of HSP90 in human MCF-7 cells assessed as ER-alpha protein degradation at 1.5 times IC50 measured after 48 hrs by western blot analysis
MDA-MB-468 [9] = experiment: Effect on actin level in human MDA-MB-468 cells at 1.5 times IC50 measured after 48 hrs by western blot analysis; assay type: cell-based; details: mda-mb-468, 48 h; how it was run: as §1
MDA-MB-468 [10] = experiment: Cell cycle arrest in human MDA-MB-468 cells at 10 uM measured after 48 hrs by propidium iodide staining-based FACS analysis; assay type: functional
How it was run: (§3)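 MDA-MB-468 seeded 40,000/well in 24-well plates, 24 h at 37 °C, 5% CO2, then treated 48 h with compounds in DMSO (1% final). Cells trypsinized, washed in PBS, fixed in 70% ethanol, rehydrated in PBS, stained with propidium iodide in PBS. Phase distribution (G1, S, G2/M, polyploid, subG1) read by flow cytometry.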

[11] = molecular target: T1, Heat shock protein HSP90 (Homo sapiens); experiment: Inhibition of HSP90 in human MCF7 cells assessed as Raf-1 protein degradation at 1.5 times IC50 measured after 48 hrs by western blot analysis; assay type: cell-based; how it was run: as §1
MDA-MB-468 [12] = experiment: Effect on cell cycle in human MDA-MB-468 cells assessed as accumulation at subG1-phase at 10 uM measured after 48 hrs by propidium iodide staining-based FACS analysis; assay type: functional; how it was run: as §3
MDA-MB-468 [13] = experiment: Antiproliferative activity against human MDA-MB-468 cells measured after 48 hrs by MTT assay; assay type: functional, cell-based; details: MDA-MB-468, 48 h; how it was run: as §2
MDA-MB-468 [14] = experiment: Induction of apoptosis in human MDA-MB-468 cells at 2 uM measured after 48 hrs by Annexin V-FITC/propidium iodide staining-based flow cytometry; assay type: functional, cell-based
How it was run: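 Cells incubated 24 h at 37 °C, 5% CO2, then given compounds in DMSO (1% final) for 48 h. Floating and trypsinized adherent cells pooled, PBS-washed, stained with annexin V-FITC plus propidium iodide in binding buffer, 15 min on ice in the dark. Flow cytometry, ≥10 000 events per sample; annexin V-positive cells scored as apoptotic.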

MDA-MB-468 [15] = experiment: Effect on cell cycle distribution in human MDA-MB-468 cells assessed as accumulation at G2/M-phase at 2 uM measured after 48 hrs by propidium iodide staining-based flow cytometry; assay type: functional; how it was run: as §3

SMILES: COc1ccc(C(=O)Nc2cc3cnc(N4CCN(CCO)CC4)cc3n(C)c2=O)cc1
- Activity (MCF7 [1]): Non-toxic
- inhibition [2]: Active
- Activity (MCF7 [3]): Non-toxic
- IC50 (MCF7 [4]): 8.59 µM
- inhibition [5]: Active
- Activity (MDA-MB-468 [6]): Non-toxic
- mortality at 10 µM (MDA-MB-468 [7]): 40%
- inhibition [8]: Active
- Activity (MDA-MB-468 [9]): Non-toxic
- Activity (MDA-MB-468 [10]): inactive
- inhibition [11]: Active
- Activity (MDA-MB-468 [12]): Active
- IC50 (MDA-MB-468 [13]): 10.5 µM

SMILES: CO[C@@H]1[C@@H](OC(N)=O)[C@@H](O)[C@H](Oc2ccc3c(O)c(NC(=O)c4ccc(O)c(CC=C(C)C)c4)c(=O)oc3c2C)OC1(C)C [NOVOBIOCIN]
- IC50 (MCF7 [4]): 293 µM
- IC50 (MDA-MB-468 [13]): 338 µM

SMILES: COc1ccc(C(=O)Nc2cc3cnc(NCCN4CCOCC4)cc3n(C)c2=O)cc1
- IC50 (MCF7 [4]): > 100 µM
- IC50 (MDA-MB-468 [13]): > 100 µM

SMILES: Cn1c(=O)c(NC(=O)c2ccc(N)cc2)cc2cnc(NCCN3CCOCC3)cc21
- IC50 (MCF7 [4]): > 100 µM
- IC50 (MDA-MB-468 [13]): > 100 µM

SMILES: COc1ccc(C(=O)Nc2cc3cnc(N4CCN(C)CC4)cc3n(C)c2=O)cc1
- IC50 (MCF7 [4]): 35.4 µM
- IC50 (MDA-MB-468 [13]): 12.6 µM

SMILES: Cn1c(=O)c(NC(=O)c2ccc(Cl)cc2)cc2cnc(NCCN3CCOCC3)cc21
- IC50 (MCF7 [4]): 6.35 µM
- IC50 (MDA-MB-468 [13]): > 100 µM

The next lines start with results.

- inhibition [2]: Active
- IC50 (MCF7 [4]): 6 µM
- inhibition [5]: Active
- inhibition [8]: Active
- inhibition [11]: Active
- IC50 (MDA-MB-468 [13]): 1.87 µM
SMILES: CCCNc1cc2c(cn1)cc(NC(=O)c1cccc(-c3ccccc3)c1)c(=O)n2C
- Activity (MCF7 [1]): Non-toxic
- Activity (MDA-MB-468 [14]): inactive
- Activity (MCF7 [3]): Non-toxic
- Activity (MDA-MB-468 [6]): Non-toxic
- Activity (MDA-MB-468 [9]): Non-toxic
- Activity (MDA-MB-468 [15]): Active

- IC50 (MCF7 [4]): 36.6 µM
- IC50 (MDA-MB-468 [13]): 8.36 µM
SMILES: CN(C)CCNc1cc2c(cn1)cc(NC(=O)c1ccncc1)c(=O)n2C

- inhibition [2]: Active
- IC50 (MCF7 [4]): 4.85 µM
- inhibition [5]: Active
- inhibition [8]: Active
- inhibition [11]: Active
- IC50 (MDA-MB-468 [13]): 1.96 µM
SMILES: Cn1c(=O)c(NC(=O)c2cccc(-c3ccccc3)c2)cc2cnc(NCCN3CCOCC3)cc21
- Activity (MCF7 [1]): Non-toxic
- Activity (MDA-MB-468 [14]): inactive
- Activity (MCF7 [3]): Non-toxic
- Activity (MDA-MB-468 [6]): Non-toxic
- Activity (MDA-MB-468 [9]): Non-toxic
- Activity (MDA-MB-468 [15]): Active

- IC50 (MCF7 [4]): 35.1 µM
- IC50 (MDA-MB-468 [13]): 18.3 µM
SMILES: CN(C)CCNc1cc2c(cn1)cc(NC(=O)c1ccccc1)c(=O)n2C

- IC50 (MCF7 [4]): > 100 µM
- IC50 (MDA-MB-468 [13]): > 100 µM
SMILES: COc1cccc(C(=O)Nc2cc3cnc(NCCN4CCOCC4)cc3n(C)c2=O)c1

- IC50 (MCF7 [4]): 43.2 µM
- IC50 (MDA-MB-468 [13]): 17.4 µM
SMILES: COc1cccc(C(=O)Nc2cc3cnc(NCCN(C)C)cc3n(C)c2=O)c1

- IC50 (MCF7 [4]): > 100 µM
- IC50 (MDA-MB-468 [13]): > 100 µM
SMILES: Cn1c(=O)c(NC(=O)c2ccccc2)cc2cnc(NCCN3CCOCC3)cc21

- IC50 (MCF7 [4]): 4.47 µM
- IC50 (MDA-MB-468 [13]): > 100 µM
SMILES: Cn1c(=O)c(NC(=O)c2ccncc2)cc2cnc(NCCN3CCOCC3)cc21
